The source made the active and inactive calls.
Legend:
[1] = test system: Escherichia coli; test: Effect on Copper-mediated Escherichia coli pUC19 DNA cleavage at 100 uM by gel-electrophoresis analysis
[2] = test system: Escherichia coli; test: Effect on Copper-mediated Escherichia coli pBR322 DNA cleavage at 100 uM by gel-electrophoresis analysis
[3] = test system: Escherichia coli; test: Effect on photodynamic inactivation in Escherichia coli pUC19 DNA assessed as photo-mediated DNA cleavage at 10 to 100 uM by ethidium bromide gel-electrophoresis analysis
[4] = test system: CCRF-CEM; test: Cytotoxicity against human CCRF-CEM cells assessed as cell growth at 1 x 10^-5 M; format: functional, cell-based
Method in brief: (§1)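 Run by the NCI Developmental Therapeutics Program (DTP) as its one-dose screen across the 60 human tumour cell line panel.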

[5] = test system: HL-60(TB); test: Cytotoxicity against human HL-60(TB) cells assessed as cell growth at 1 x 10^-5 M; format: functional, cell-based
Method in brief: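 Run by the NCI Developmental Therapeutics Program (DTP) within its 60 human tumour cell line one-dose screen.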

[6] = test system: K562; test: Cytotoxicity against human K562 cells assessed as cell growth at 1 x 10^-5 M; format: functional, cell-based; method in brief: as §1
[7] = test system: MOLT-4; test: Cytotoxicity against human MOLT4 cells assessed as cell growth at 1 x 10^-5 M; format: functional, cell-based; method in brief: as §1
[8] = test system: SR; test: Cytotoxicity against human SR cells assessed as cell growth at 1 x 10^-5 M; format: functional, cell-based; method in brief: as §1
[9] = test system: A549; test: Cytotoxicity against human A549 cells assessed as cell growth at 1 x 10^-5 M; format: functional, cell-based; method in brief: as §1
[10] = test system: HOP-62; test: Cytotoxicity against human HOP62 cells assessed as cell growth at 1 x 10^-5 M; format: functional, cell-based; method in brief: as §1
[11] = test system: HOP-92; test: Cytotoxicity against human HOP92 cells assessed as cell growth at 1 x 10^-5 M; format: functional, cell-based; method in brief: as §1
[12] = test system: NCI-H226; test: Cytotoxicity against human NCI-H226 cells assessed as cell growth at 1 x 10^-5 M; format: functional, cell-based; method in brief: as §1
[13] = test system: NCI-H23; test: Cytotoxicity against human NCI-H23 cells assessed as cell growth at 1 x 10^-5 M; format: functional, cell-based; method in brief: as §1
[14] = test system: NCI-H322M; test: Cytotoxicity against human NCI-H322M cells assessed as cell growth at 1 x 10^-5 M; format: functional, cell-based; method in brief: as §1
[15] = test system: NCI-H460; test: Cytotoxicity against human NCI-H460 cells assessed as cell growth at 1 x 10^-5 M; format: functional, cell-based; method in brief: as §1
[16] = test system: NCI-H522; test: Cytotoxicity against human NCI-H522 cells assessed as cell growth at 1 x 10^-5 M; format: functional, cell-based; method in brief: as §1
[17] = test system: COLO 205; test: Cytotoxicity against human COLO205 cells assessed as cell growth at 1 x 10^-5 M; format: functional, cell-based; method in brief: as §1
[18] = test system: HCC 2998; test: Cytotoxicity against human HCC2998 cells assessed as cell growth at 1 x 10^-5 M; format: functional, cell-based; method in brief: as §1
[19] = test system: HCT-116; test: Cytotoxicity against human HCT116 cells assessed as cell growth at 1 x 10^-5 M; format: functional, cell-based; method in brief: as §1
[20] = test system: HCT-15; test: Cytotoxicity against human HCT15 cells assessed as cell growth at 1 x 10^-5 M; format: functional, cell-based; method in brief: as §1
[21] = test system: HT-29; test: Cytotoxicity against human HT-29 cells assessed as cell growth at 1 x 10^-5 M; format: functional, cell-based; method in brief: as §1
[22] = test system: KM12; test: Cytotoxicity against human KM12 cells assessed as cell growth at 1 x 10^-5 M; format: functional, cell-based; method in brief: as §1
[23] = test system: SW-620; test: Cytotoxicity against human SW620 cells assessed as cell growth at 1 x 10^-5 M; format: functional, cell-based
Method in brief: (§2)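 Tested by the NCI Developmental Therapeutics Program in its one-dose screen across the 60 human tumour cell line panel.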

[24] = test system: SF-268; test: Cytotoxicity against human SF268 cells assessed as cell growth at 1 x 10^-5 M; format: functional, cell-based; method in brief: as §1
[25] = test system: SF-295; test: Cytotoxicity against human SF295 cells assessed as cell growth at 1 x 10^-5 M; format: functional, cell-based; method in brief: as §1
[26] = test system: SF-539; test: Cytotoxicity against human SF539 cells assessed as cell growth at 1 x 10^-5 M; format: functional, cell-based; method in brief: as §1
[27] = test system: SNB-19; test: Cytotoxicity against human SNB19 cells assessed as cell growth at 1 x 10^-5 M; format: functional, cell-based; method in brief: as §1
[28] = test system: SNB-75; test: Cytotoxicity against human SNB75 cells assessed as cell growth at 1 x 10^-5 M; format: functional, cell-based; method in brief: as §1
[29] = test system: U-251; test: Cytotoxicity against human U251 cells assessed as cell growth at 1 x 10^-5 M; format: functional, cell-based; method in brief: as §2
[30] = test system: LOX IMVI; test: Cytotoxicity against human LOXIMVI cells assessed as cell growth at 1 x 10^-5 M; format: functional, cell-based; method in brief: as §1
[31] = test system: Malme-3M; test: Cytotoxicity against human MALME-3M cells assessed as cell growth at 1 x 10^-5 M; format: functional, cell-based; method in brief: as §1
[32] = test system: M14; test: Cytotoxicity against human M14 cells assessed as cell growth at 1 x 10^-5 M; format: functional, cell-based; method in brief: as §1
[33] = test system: MDA-MB-435; test: Cytotoxicity against human MDA-MB-435 cells assessed as cell growth at 1 x 10^-5 M; format: functional, cell-based; method in brief: as §1
[34] = test system: SK-MEL-2; test: Cytotoxicity against human SK-MEL-2 cells assessed as cell growth at 1 x 10^-5 M; format: functional, cell-based; method in brief: as §1
[35] = test system: SK-MEL-28; test: Cytotoxicity against human SK-MEL-28 cells assessed as cell growth at 1 x 10^-5 M; format: functional, cell-based; method in brief: as §1
[36] = test system: SK-MEL-5; test: Cytotoxicity against human SK-MEL-5 cells assessed as cell growth at 1 x 10^-5 M; format: functional, cell-based; method in brief: as §1
[37] = test system: UACC-257; test: Cytotoxicity against human UACC257 cells assessed as cell growth at 1 x 10^-5 M; format: functional, cell-based; method in brief: as §2
[38] = test system: UACC-62; test: Cytotoxicity against human UACC62 cells assessed as cell growth at 1 x 10^-5 M; format: functional, cell-based; method in brief: as §2
[39] = test system: IGROV-1; test: Cytotoxicity against human IGROV1 cells assessed as cell growth at 1 x 10^-5 M; format: functional, cell-based; method in brief: as §1
[40] = test system: OVCAR-3; test: Cytotoxicity against human OVCAR3 cells assessed as cell growth at 1 x 10^-5 M; format: functional, cell-based; method in brief: as §1
[41] = test system: OVCAR-4; test: Cytotoxicity against human OVCAR4 cells assessed as cell growth at 1 x 10^-5 M; format: functional, cell-based; method in brief: as §1
[42] = test system: OVCAR-5; test: Cytotoxicity against human OVCAR5 cells assessed as cell growth at 1 x 10^-5 M; format: functional, cell-based; method in brief: as §1
[43] = test system: OVCAR-8; test: Cytotoxicity against human OVCAR8 cells assessed as cell growth at 1 x 10^-5 M; format: functional, cell-based; method in brief: as §1
[44] = test system: NCI/ADR-RES; test: Cytotoxicity against human NCI-ADR-RES cells assessed as cell growth at 1 x 10^-5 M; format: functional, cell-based; method in brief: as §1
[45] = test system: SK-OV-3; test: Cytotoxicity against human SKOV3 cells assessed as cell growth at 1 x 10^-5 M; format: functional, cell-based; method in brief: as §1
[46] = test system: 786-0; test: Cytotoxicity against human 786-0 cells assessed as cell growth at 1 x 10^-5 M; format: functional, cell-based; method in brief: as §1
[47] = test system: A498; test: Cytotoxicity against human A498 cells assessed as cell growth at 1 x 10^-5 M; format: functional, cell-based; method in brief: as §1
[48] = test system: ACHN; test: Cytotoxicity against human ACHN cells assessed as cell growth at 1 x 10^-5 M; format: functional, cell-based; method in brief: as §1
[49] = test system: CAKI-1; test: Cytotoxicity against human Caki1 cells assessed as cell growth at 1 x 10^-5 M; format: functional, cell-based; method in brief: as §1
[50] = test system: RXF 393; test: Cytotoxicity against human RXF393 cells assessed as cell growth at 1 x 10^-5 M; format: functional, cell-based; method in brief: as §1
[51] = test system: SN12C; test: Cytotoxicity against human SN12C cells assessed as cell growth at 1 x 10^-5 M; format: functional, cell-based; method in brief: as §1
[52] = test system: TK-10; test: Cytotoxicity against human TK10 cells assessed as cell growth at 1 x 10^-5 M; format: functional, cell-based; method in brief: as §2
[53] = test system: UO-31; test: Cytotoxicity against human UO31 cells assessed as cell growth at 1 x 10^-5 M; format: functional, cell-based; method in brief: as §2
[54] = test system: PC-3; test: Cytotoxicity against human PC3 cells assessed as cell growth at 1 x 10^-5 M; format: functional, cell-based; method in brief: as §1
[55] = test system: DU-145; test: Cytotoxicity against human DU145 cells assessed as cell growth at 1 x 10^-5 M; format: functional, cell-based; method in brief: as §1
[56] = test system: MCF7; test: Cytotoxicity against human MCF7 cells assessed as cell growth at 1 x 10^-5 M; format: functional, cell-based; method in brief: as §1
[57] = test system: MDA-MB-231; test: Cytotoxicity against human MDA-MB-231 cells assessed as cell growth at 1 x 10^-5 M; format: functional, cell-based; method in brief: as §1
[58] = test system: Hs-578T; test: Cytotoxicity against human Hs578T cells assessed as cell growth at 1 x 10^-5 M; format: functional, cell-based; method in brief: as §1
[59] = test system: BT-549; test: Cytotoxicity against human BT549 cells assessed as cell growth at 1 x 10^-5 M; format: functional, cell-based; method in brief: as §1
[60] = test system: T47D; test: Cytotoxicity against human T47D cells assessed as cell growth at 1 x 10^-5 M; format: functional, cell-based; method in brief: as §2
[61] = test system: MDA-MB-468; test: Cytotoxicity against human MDA-MB-468 cells assessed as cell growth at 1 x 10^-5 M; format: functional, cell-based; method in brief: as §1

Cc1cc(O)c2c(c1)C1OC(=O)[C@H](Cc3ccc(NC(=O)COc4ccc5ccccc5c4)cc3)N1C1=C2C(=O)c2cccc(O[C@H]3C[C@@H](O)[C@@H](O)[C@H](C)O3)c2C1=O (some centres undefined)
inactive: Activity [1] | Activity [2] | Activity [3]

Cc1cc(O)c2c(c1)C1OC(=O)[C@H](Cc3ccc(NC(=O)COc4ccccc4)cc3)N1C1=C2C(=O)c2cccc(O[C@H]3C[C@@H](O)[C@@H](O)[C@H](C)O3)c2C1=O (some centres undefined)
inactive: Activity [1] | Activity [2] | Activity [3] | growth inhibition (GI) [4] | growth inhibition (GI) [5] | growth inhibition (GI) [6] | growth inhibition (GI) [7] | growth inhibition (GI) [8] | growth inhibition (GI) [9] | growth inhibition (GI) [10] | growth inhibition (GI) [11] | growth inhibition (GI) [12] | growth inhibition (GI) [13] | growth inhibition (GI) [14] | growth inhibition (GI) [15] | growth inhibition (GI) [16] | growth inhibition (GI) [17] | growth inhibition (GI) [18] | growth inhibition (GI) [19] | growth inhibition (GI) [20] | growth inhibition (GI) [21] | growth inhibition (GI) [22] | growth inhibition (GI) [23] | growth inhibition (GI) [24] | growth inhibition (GI) [25] | growth inhibition (GI) [26] | growth inhibition (GI) [27] | growth inhibition (GI) [28] | growth inhibition (GI) [29] | growth inhibition (GI) [30] | growth inhibition (GI) [31] | growth inhibition (GI) [32] | growth inhibition (GI) [33] | growth inhibition (GI) [34] | growth inhibition (GI) [35] | growth inhibition (GI) [36] | growth inhibition (GI) [37] | growth inhibition (GI) [38] | growth inhibition (GI) [39] | growth inhibition (GI) [40] | growth inhibition (GI) [41] | growth inhibition (GI) [42] | growth inhibition (GI) [43] | growth inhibition (GI) [44] | growth inhibition (GI) [45] | growth inhibition (GI) [46] | growth inhibition (GI) [47] | growth inhibition (GI) [48] | growth inhibition (GI) [49] | growth inhibition (GI) [50] | growth inhibition (GI) [51] | growth inhibition (GI) [52] | growth inhibition (GI) [53] | growth inhibition (GI) [54] | growth inhibition (GI) [55] | growth inhibition (GI) [56] | growth inhibition (GI) [57] | growth inhibition (GI) [58] | growth inhibition (GI) [59] | growth inhibition (GI) [60] | growth inhibition (GI) [61]

— ChEMBL document CHEMBL3585335, “Isolation and Synthetic Diversification of Jadomycin 4-Amino-l-phenylalanine” (J Nat Prod, 2015)
